The RNAGym collection of RNA variant scans (doi:10.1002/anie.201605470)

B1: Osa-1-4 twister ribozyme (parent)
chain: CCGCCUAACACUGCCAAUGCCGGUCCCAAGCCCGGAUAAAAGUGGAGGGGGCGG

Variants of: B1
Assay: self-cleavage, relative activity (ratio to wild type); higher = more cleavage; co-transcriptional
Method in brief: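 The 48 positions downstream of the cleavage site in a 54-nucleotide Oryza sativa twister ribozyme template were synthesised at 97 % wild-type base and 1 % of each other base. The template was transcribed in vitro at 37 °C for 2 h, with self-cleavage allowed during transcription. Reads with or without upstream sequence after deep sequencing marked cleavage status, and relative activity is fraction cleaved normalised to wild type.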

Row | Variant | self-cleavage
1 | CCGCCUAACACUGCCAAUGCCGGUCCUAAGCCCGGAAAAAAGUGGAGGGGGCGG | 0.16
2 | CCGCCUAACACUGCCAAUGCCGGUCCUAAGCCCGGAGAAAAGUGGAGGGGGCGG | 0.37
3 | CCGCCUAACACUGCCAAUGCCGGUCCUAAGCCCGGACAAAAGUGGAGGGGGCGG | 0.32
4 | CCGCCUAAGACUGCCAAUGCCGGUCCCCAGCCCGGAUAAAAGUGGAGGGGGCGG | 0.67
5 | CCGCCUAAUACUGCCAAUGCCGGUCCCCAGCCCGGAUAAAAGUGGAGGGGGCGG | 0.8
6 | CCGCCUAAAACUGCCAAUGCCGGUCCCCAGCCCGGAUAAAAGUGGAGGGGGCGG | 0.42
7 | CCGCCUAACACUGCCAAUGCCGGUCUCCAGCCCGGAUAAAAGUGGAGGGGGCGG | 0.78
8 | CCGCCUAACACUGCCAAUGCCGGUCACCAGCCCGGAUAAAAGUGGAGGGGGCGG | 0.05
9 | CCGCCUAACACUGCCAAUGCCGGUCGCCAGCCCGGAUAAAAGUGGAGGGGGCGG | 0.09
10 | CCGCCUCACACUGCCAAUGCCGGUCCCCAGCCCGGAUAAAAGUGGAGGGGGCGG | 0.06
11 | CCGCCUGACACUGCCAAUGCCGGUCCCCAGCCCGGAUAAAAGUGGAGGGGGCGG | 0.2
12 | CCGCCUUACACUGCCAAUGCCGGUCCCCAGCCCGGAUAAAAGUGGAGGGGGCGG | 0.07
13 | CCGCCUAACAUUGCCAAUGCCGGUCCCCAGCCCGGAUAAAAGUGGAGGGGGCGG | 0.91
14 | CCGCCUAACAAUGCCAAUGCCGGUCCCCAGCCCGGAUAAAAGUGGAGGGGGCGG | 0.71
15 | CCGCCUAACAGUGCCAAUGCCGGUCCCCAGCCCGGAUAAAAGUGGAGGGGGCGG | 0.21
16 | CCGCCUAACACUGCCAAUGCCGGUCCUAAGCCCGGAUAAAAGUGGAGGUGGCGG | 0.04
17 | CCGCCUAACACUGCCAAUGCCGGUCCUAAGCCCGGAUAAAAGUGGAGGCGGCGG | 0.04
18 | CCGCCUAACACUGCCAAUGGCGGUCCCCAGCCCGGAUAAAAGUGGAGGGGGCGG | 0.31
19 | CCGCCUAACACUGCCAAUGACGGUCCCCAGCCCGGAUAAAAGUGGAGGGGGCGG | 0.94
20 | CCGCCUAACACUGCCAAUGUCGGUCCCCAGCCCGGAUAAAAGUGGAGGGGGCGG | 1.01
21 | CCGCCUAACACUGCCAAUGCCGGUCCCCAGCCCGGAUGAAAGUGGAGGGGGCGG | 1.01
22 | CCGCCUAACACUGCCAAUGCCGGUCCCCAGCCCGGAUCAAAGUGGAGGGGGCGG | 0.98
23 | CCGCCUAACACUGCCAAUGCCGGUCCCCAGCCCGGAUUAAAGUGGAGGGGGCGG | 0.97
24 | CCGCCUAACACUGCCAAUGCCGGUCCUAAGCCCGGAUAAAAGUGGAGGGGCCGG | 0.04

Row | Variant | self-cleavage
25 | CCGCCUAACACUGCCAAUGCCGGUCCUAAGCCCGGAUAAAAGUGGAGGGGUCGG | 0.07
26 | CCGCCUAACACUGCCAAUGCCGGUCCUAAGCCCGGAUAAAAGUGGAGGGGACGG | 0.11
27 | CCGCCUAACACUGCCAAUGCCGGUCCUAAGCCCGGAUAAAAGGGGAGGGGGCGG | 0.08
28 | CCGCCUAACACUGCCAAUGCCGGUCCUAAGCCCGGAUAAAAGAGGAGGGGGCGG | 0.11
29 | CCGCCUAACACUGCCAAUGCCGGUCCUAAGCCCGGAUAAAAGCGGAGGGGGCGG | 0.1
30 | CCGCCUAACACUGCCAAUGCCGGUCCCCUGCCCGGAUAAAAGUGGAGGGGGCGG | 0.09
31 | CCGCCUAACACUGCCAAUGCCGGUCCCCCGCCCGGAUAAAAGUGGAGGGGGCGG | 0.05
32 | CCGCCUAACACUGCCAAUGCCGGUCCCCGGCCCGGAUAAAAGUGGAGGGGGCGG | 0.16
33 | CCGCCUAACACUGCCAAUGCCGGUCCCCAGCCCGGAUAAAAGUGGGGGGGGCGG | 0.07
34 | CCGCCUAACACUGCCAAUGCCGGUCCCCAGCCCGGAUAAAAGUGGUGGGGGCGG | 0.07
35 | CCGCCUAACACUGCCAAUGCCGGUCCCCAGCCCGGAUAAAAGUGGCGGGGGCGG | 0.06
36 | CCGCCUAACACUGCCAAUGCCGGUCCCCAGUCCGGAUAAAAGUGGAGGGGGCGG | 0.84
37 | CCGCCUAACACUGCCAAUGCCGGUCCCCAGGCCGGAUAAAAGUGGAGGGGGCGG | 0.09
38 | CCGCCUAACACUGCCAAUGCCGGUCCCCAGACCGGAUAAAAGUGGAGGGGGCGG | 0.04
39 | CCGCCUAACACUGCCAAUGCCGGUCCCCAGCGCGGAUAAAAGUGGAGGGGGCGG | 0.1
40 | CCGCCUAACACUGCCAAUGCCGGUCCCCAGCUCGGAUAAAAGUGGAGGGGGCGG | 0.11
41 | CCGCCUAACACUGCCAAUGCCGGUCCCCAGCACGGAUAAAAGUGGAGGGGGCGG | 0.08
42 | CCGCCUAACACUGCCAAUGCCGGUGCCCAGCCCGGAUAAAAGUGGAGGGGGCGG | 0.09
43 | CCGCCUAACACUGCCAAUGCCGGUACCCAGCCCGGAUAAAAGUGGAGGGGGCGG | 0.09
44 | CCGCCUAACACUGCCAAUGCCGGUUCCCAGCCCGGAUAAAAGUGGAGGGGGCGG | 0.91
45 | CCGCCUAACACUGCCAAUGCCGGUCCCCAGCCCGGAUAAAAGUGGAGGGGGGGG | 0.93
46 | CCGCCUAACACUGCCAAUGCCGGUCCCCAGCCCGGAUAAAAGUGGAGGGGGUGG | 1.01
47 | CCGCCUAACACUGCCAAUGCCGGUCCCCAGCCCGGAUAAAAGUGGAGGGGGAGG | 0.68
48 | CCGCCUAACACUGCCAAUGCCGGUCCCCAGCCCGGAUAAACGUGGAGGGGGCGG | 0.91
